According to ChEMBL document CHEMBL1138521, “Discovery of 4-(5-(4-chlorophenyl)-2-methyl-3-propionyl-1H-pyrrol-1-yl)benzenesulfonamide (A-867744) as a novel positive allosteric modulator of the alpha7 nicotinic acetylcholine receptor” (J Med Chem, 2009):
Active and inactive are the calls of the source. The calls are words filed in the database; no cut-off is given here.

How the values were obtained:
[1] = target: T1, Neuronal acetylcholine receptor subunit alpha-7 (Homo sapiens, UniProt P36544); assay: Allosteric modulator activity at alpha7 nAChR in human IMR32 cells assessed as stimulation of agonist-induced intracellular calcium level by FLIPR assay relative to 1-(5-chloro-2,4-dimethoxyphenyl)-3-(5-methylisoxazol-3-yl)urea; format: functional, cell-based; conditions: IMR-32
T1 sequence (P36544 whole entry): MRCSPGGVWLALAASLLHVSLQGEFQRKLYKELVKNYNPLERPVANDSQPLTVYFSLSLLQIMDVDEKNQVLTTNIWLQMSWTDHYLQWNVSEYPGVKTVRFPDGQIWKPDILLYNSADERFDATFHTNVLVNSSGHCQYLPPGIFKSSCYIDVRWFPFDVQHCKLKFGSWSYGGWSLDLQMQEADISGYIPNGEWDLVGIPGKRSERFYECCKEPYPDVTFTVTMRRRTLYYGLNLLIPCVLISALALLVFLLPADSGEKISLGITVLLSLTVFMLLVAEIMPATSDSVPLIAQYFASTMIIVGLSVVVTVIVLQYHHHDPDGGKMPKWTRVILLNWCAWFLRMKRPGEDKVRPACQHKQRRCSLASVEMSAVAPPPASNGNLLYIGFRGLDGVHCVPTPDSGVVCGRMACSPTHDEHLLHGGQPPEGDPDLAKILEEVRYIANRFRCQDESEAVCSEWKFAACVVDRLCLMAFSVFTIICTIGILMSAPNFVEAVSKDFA
Outline: (§1)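 IMR-32 human neuroblastoma cells (endogenous α7) on poly-D-lysine plates, loaded with calcium-4 no-wash dye in NMDG buffer (10 mM HEPES pH 7.4, 10 mM CaCl2) 1 h at 25 °C. Peak fluorescence over baseline, normalized to maximum; EC50 from 2–5 experiments in duplicate.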

[2] = Metabolic stability in rat liver microsomes assessed as compound remaining after 30 mins; format: ADME, Microsome; conditions: read-out: Stability
Outline: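 Microsomes prewarmed 10 min at 37 °C; reaction started with compound (1 µM final) and NADPH (1 mM final) at 0.5 mg/mL protein, in triplicate. Sampled at 0, 10, 20 and 30 min; stopped with acetonitrile/methanol containing warfarin internal standard; centrifuged supernatant analysed by HPLC-MS.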

[3] = target: T1, Neuronal acetylcholine receptor subunit alpha-7; assay: Allosteric modulator activity at alpha7 nAChR in human IMR32 cells assessed as stimulation of agonist-induced intracellular calcium level by FLIPR assay; format: functional, cell-based, IMR-32; outline: as §1
[4] = Half life in monkey at 0.5 umol/kg, iv; format: ADME, organism-based, Macaca mulatta; conditions: rhesus monkey, in vivo
Oocyte [5] = assay: Modulator activity at alpha7 nAChR in Xenopus laevis oocytes cells assessed as activation of electric currents at 0.1 nM to 10 uM at -60 mV by two-electrode voltage clamp technique; format: cell-based
Outline: (§2)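 Xenopus oocytes, collagenase-defolliculated, injected with ~20–25 ng α7 nAChR cRNA, kept at 18 °C and used 2–7 days later. Two-electrode voltage clamp at −60 mV, room temperature, in Ba2+-OR2 with 0.5 µM atropine. Modulator applied ≥60 s before 1 s application of 100 µM ACh. Apparent peak current expressed as percent of 100 µM ACh response; sigmoidal variable-slope fit.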

[6] = Cmax in dog at 1 umol/kg, po; format: ADME, organism-based, Canis lupus familiaris; set-up: dose 1 umol/kg, route oral; conditions: in vivo
[7] = Cmax in monkey at 1 umol/kg, po; format: ADME, organism-based, Macaca mulatta; set-up: dose 1 umol/kg, route oral; conditions: rhesus monkey, in vivo
Oocyte [8] = assay: Modulator activity at alpha7 nAChR in Xenopus laevis oocytes cells assessed as decay of acetylcholine-evoked electric current response at -60 mV by two-electrode voltage clamp technique; format: cell-based; outline: as §2
[9] = Oral bioavailability in rat at 2 umol/kg; format: ADME, organism-based; conditions: in vivo
Rattus norvegicus [10] = assay: Plasma concentration Sprague-Dawley rat at 10 mg/kg; format: ADME, organism-based; set-up: dose 10 mg/kg; conditions: in vivo
Outline: (§3)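 Anesthetized rat cardiovascular assay at 3, 10 and 30 mg/kg, with plasma concentrations measured alongside mean arterial pressure, heart rate, contractility and peripheral vascular resistance.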

[11] = Volume of distribution at steady state in monkey at 0.5 umol/kg, iv; format: ADME, organism-based, Macaca mulatta; conditions: rhesus monkey, in vivo, read-out: Vdss
Rattus norvegicus [12] = assay: Plasma concentration Sprague-Dawley rat at 30 mg/kg; format: ADME, organism-based; set-up: dose 30 mg/kg; conditions: in vivo; outline: as §3
Brain [13] = assay: Drug level in brain of DBA/2 mouse model of sensory gating deficits at 10 umol/kg, ip; format: functional, tissue-based
Outline: (§4)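 DBA/2 mice dosed ip at 0.1, 1.0 or 10.0 µmol/kg in vehicle of 5% DMSO and 5% Solutol in PBS; brain concentration reported in ng/g.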

[14] = Half life in rat at 2 umol/kg, iv; format: ADME, organism-based; conditions: in vivo
[15] = target: Neuronal acetylcholine receptor; alpha4/beta2 (Homo sapiens) (UniProt P17787+P43681); assay: Activity at human recombinant alpha4beta2 nAChR expressed in HEK293 cells assessed as potentiation of nicotine-evoked calcium transients up to 30 uM; format: cell-based
[16] = Plasma clearance in rat at 2 umol/kg, iv; format: ADME, organism-based
Mus musculus = assay: Improvement in gating deficits in DBA/2 mouse model of sensory gating deficits assessed as reduction in ratio of response to test stimulus relative to preceding response to conditioning stimulus at 0.1 to 10 umol/kg, ip by paired auditory stimulus paradigm assay; format: functional, organism-based
Outline: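 DBA/2 mice (16–20 g) implanted with hippocampal CA3 EEG electrodes under ketamine/xylazine/acepromazine, ≥4 days recovery. Dosed ip in 5% DMSO/5% Solutol in PBS immediately before recording; 120 paired 5 ms white-noise bursts 0.5 s apart over 30 min. N40 amplitude T:C ratio. Within-subjects random-order crossover with vehicle, ≥72 h apart; mean ± SEM, one-way ANOVA with Newman-Keuls test.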

[17] = Cmax in rat at 2 umol/kg, po; format: ADME, organism-based; set-up: dose 2 umol/kg, route oral; conditions: in vivo
[18] = Oral bioavailability in dog at 1 umol/kg; format: ADME, organism-based, Canis lupus familiaris; conditions: in vivo
[19] = Volume of distribution at steady state in dog at 0.5 umol/kg, iv; format: ADME, organism-based, Canis lupus familiaris; conditions: in vivo, read-out: Vdss
Brain [20] = assay: Drug level in brain of DBA/2 mouse model of sensory gating deficits at 1 umol/kg, ip; format: functional, tissue-based; outline: as §4
[21] = Oral bioavailability in monkey at 1 umol/kg; format: ADME, organism-based, Macaca mulatta; conditions: rhesus monkey, in vivo
[22] = Plasma clearance in monkey at 0.5 umol/kg, iv; format: ADME, organism-based, Macaca mulatta; conditions: rhesus monkey
Rattus norvegicus [23] = assay: Plasma concentration Sprague-Dawley rat at 3 mg/kg; format: ADME, organism-based; set-up: dose 3 mg/kg; conditions: in vivo; outline: as §3
[24] = target: Neuronal acetylcholine receptor subunit alpha-7 (Rattus norvegicus) (UniProt Q05941); assay: Modulator activity at alpha7 nAChR in rat neonatal cortical neurons assessed as enhancement of (R)-4-chloro-N-(quinuclidin-8-yl)benzamide-induced calcium flux response at 5 uM by FLIPR assay
Sequence of Neuronal acetylcholine receptor subunit alpha-7 (Rattus norvegicus) (Q05941 whole entry): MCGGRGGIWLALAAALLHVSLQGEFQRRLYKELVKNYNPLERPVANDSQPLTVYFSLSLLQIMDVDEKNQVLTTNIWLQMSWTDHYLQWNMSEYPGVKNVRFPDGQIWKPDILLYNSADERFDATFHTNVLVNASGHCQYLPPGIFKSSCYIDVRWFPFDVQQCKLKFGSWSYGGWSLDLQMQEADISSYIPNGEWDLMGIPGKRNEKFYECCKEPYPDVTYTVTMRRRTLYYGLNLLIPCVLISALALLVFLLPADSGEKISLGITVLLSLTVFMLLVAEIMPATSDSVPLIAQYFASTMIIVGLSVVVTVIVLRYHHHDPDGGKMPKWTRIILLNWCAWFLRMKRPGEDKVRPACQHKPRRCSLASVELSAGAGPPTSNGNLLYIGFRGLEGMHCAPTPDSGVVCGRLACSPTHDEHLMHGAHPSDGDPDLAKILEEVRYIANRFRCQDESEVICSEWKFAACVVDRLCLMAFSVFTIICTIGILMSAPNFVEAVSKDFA
Outline: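 Primary neonatal rat cortical neurons cultured on poly-D-lysine plates (10000 cells/well), assayed 3 days after plating. Calcium-3 dye in HBSS with 20 mM HEPES. After 10 s baseline, modulator added for 3–5 min, then agonist. Peak fluorescence increase over baseline in RFU, normalized to maximal value.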

[25] = Plasma clearance in dog at 0.5 umol/kg, iv; format: ADME, organism-based, Canis lupus familiaris
[26] = Volume of distribution at steady state in rat at 2 umol/kg, iv; format: ADME, organism-based; conditions: in vivo, read-out: Vdss
Brain [27] = assay: Drug level in brain of DBA/2 mouse model of sensory gating deficits at 0.1 umol/kg, ip; format: functional, tissue-based; outline: as §4
[28] = Half life in dog at 0.5 umol/kg, iv; format: ADME, organism-based, Canis lupus familiaris; conditions: in vivo
[29] = target: Neuronal acetylcholine receptor; alpha3/beta4 (Homo sapiens) (UniProt P30926+P32297); assay: Activity at human recombinant alpha3beta4 nAChR expressed in HEK293 cells assessed as potentiation of nicotine-evoked calcium transients up to 30 uM; format: cell-based
Oocyte [30] = assay: Modulator activity at alpha7 nAChR in Xenopus laevis oocytes cells assessed as enhancement of acetylcholine-evoked electric currents at -60 mV by two-electrode voltage clamp technique; format: cell-based; outline: as §2

CCOC(=O)c1cc(-c2ccc(Br)cc2)n(-c2ccc(S(N)(=O)=O)cc2)c1C
Efficacy [1]: 20% | remaining at 0.5 h [2]: 2% | EC50 [3]: 2.6 µM

Cc1cc(C(=O)c2cc(-c3ccc(Cl)cc3)n(-c3ccc(S(N)(=O)=O)cc3)c2C)ccc1Cl
Efficacy [1]: 9% | remaining at 0.5 h [2]: 38% | EC50 [3]: 4.88 µM

Cc1c(C(=O)N2CCCC2)cc(-c2ccc(Cl)cc2)n1-c1ccc(S(N)(=O)=O)cc1
Efficacy [1]: 57% | remaining at 0.5 h [2]: 31% | EC50 [3]: 9.4 µM

CC(=O)c1cc(-c2ccc(Cl)cc2)n(-c2ccc(S(N)(=O)=O)cc2)c1C
remaining at 0.5 h [2]: 64%

CCC(=O)c1cc(-c2ccc(Cl)cc2)n(-c2ccc(S(N)(=O)=O)cc2)c1C
half-life [4]: 1 h | Activity (Oocyte [5]): inactive | Cmax [6]: 0.087 µg/mL | Cmax [7]: 0.017 µg/mL | Activity (Oocyte [8]): Active | bioavailability [9]: 83% | Cp (Rattus norvegicus [10]): 5 µg/mL | Vd [11]: 2.8 L/kg | Cp (Rattus norvegicus [12]): 12.4 µg/mL | Drug uptake (Brain [13]): 140 ng/g | half-life [14]: 1.7 h | Activity [15]: inactive | clearance [16]: 2.1 L/h/kg | Activity (Mus musculus): Active | Cmax [17]: 0.041 µg/mL | bioavailability [18]: 55% | remaining at 0.5 h [2]: 96% | Vd [19]: 1.7 L/kg | Drug uptake (Brain [20]): 15 ng/g | bioavailability [21]: 68% | clearance [22]: 2.5 L/h/kg | Cp (Rattus norvegicus [23]): 1 µg/mL | Activity [24]: Active | clearance [25]: 1.1 L/h/kg | Vd [26]: 4.6 L/kg | Drug uptake (Brain [27]): 2 ng/g | half-life [28]: 1.3 h | Activity [29]: inactive | Activity (Oocyte [30]): Dose-dependent effect

Cc1c(C(=O)c2ccc(Cl)cc2)cc(-c2ccc(Cl)cc2)n1-c1ccc(S(N)(=O)=O)cc1
Efficacy [1]: 5% | EC50 [3]: > 30 µM

Cc1c(C(=O)N2CCOCC2)cc(-c2ccc(Cl)cc2)n1-c1ccc(S(N)(=O)=O)cc1
Efficacy [1]: 5% | EC50 [3]: > 30 µM

CCOC(=O)c1cc(-c2ccc(Cl)cc2)n(-c2ccc(S(N)(=O)=O)cc2)c1C
remaining at 0.5 h [2]: 3%

CCN(C)C(=O)c1cc(-c2ccc(Cl)cc2)n(-c2ccc(S(N)(=O)=O)cc2)c1C
Efficacy [1]: 3% | EC50 [3]: > 30 µM

Cc1c(C(=O)CC(C)C)cc(-c2ccc(Cl)cc2)n1-c1ccc(S(N)(=O)=O)cc1
Efficacy [1]: 74% | remaining at 0.5 h [2]: 44% | EC50 [3]: 3.9 µM

Cc1c(C(=O)O)cc(-c2ccc(Cl)cc2)n1-c1ccc(S(N)(=O)=O)cc1
Efficacy [1]: 8% | EC50 [3]: > 30 µM

COc1ccc(F)cc1C(=O)c1cc(-c2ccc(Cl)cc2)n(-c2ccc(S(N)(=O)=O)cc2)c1C
Efficacy [1]: 26% | remaining at 0.5 h [2]: 45% | EC50 [3]: 10.5 µM

Cc1c(C(=O)N2CCCCC2)cc(-c2ccc(Cl)cc2)n1-c1ccc(S(N)(=O)=O)cc1
Efficacy [1]: 11% | EC50 [3]: > 30 µM

CCCN(CCO)C(=O)c1cc(-c2ccc(Cl)cc2)n(-c2ccc(S(N)(=O)=O)cc2)c1C
Efficacy [1]: 11% | remaining at 0.5 h [2]: 58% | EC50 [3]: 3.6 µM

Cc1c(C(=O)N(C)C)cc(-c2ccc(Cl)cc2)n1-c1ccc(S(N)(=O)=O)cc1
Efficacy [1]: 4% | EC50 [3]: > 30 µM

Cc1c(C(=O)N(C)C(C)C)cc(-c2ccc(Cl)cc2)n1-c1ccc(S(N)(=O)=O)cc1
Efficacy [1]: 8% | EC50 [3]: > 30 µM

Cc1ccc(C(=O)c2cc(-c3ccc(Cl)cc3)n(-c3ccc(S(N)(=O)=O)cc3)c2C)cc1
Efficacy [1]: 7% | EC50 [3]: > 30 µM

Cc1c(C(=O)C2CC2)cc(-c2ccc(Cl)cc2)n1-c1ccc(S(N)(=O)=O)cc1
Efficacy [1]: 25% | remaining at 0.5 h [2]: 92% | EC50 [3]: 4.9 µM
